Test [1] is filed under the species Oryctolagus cuniculus. The test can be described thus: (§1) Tested for inhibition of Na+ -dependent [3H]taurocholate uptake into rabbit ileal brush border membrane vesicles. Type of test: functional. In short, it runs like this: (§2)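 Ileal brush border vesicles from male New Zealand white rabbits (4-5 kg), prepared by Mg2+ precipitation and kept in liquid nitrogen. Vesicles (50 μg protein) in 10 mM Tris-Hepes pH 7.4/300 mM mannitol were added to medium at 30 °C containing 50 μM [3H]taurocholate with 100 mM NaCl or 100 mM KCl. Uptake stopped at 60 s with ice-cold stop solution, then filtration and scintillation. Na+-dependent uptake taken as NaCl minus KCl uptake; mean ± SD, 3-10 independent experiments with different membrane preparations.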

Another test deals with HepG2. The test can be described thus: Tested for inhibition of cholesterol biosynthesis in HEP G2 cells. It counts as functional, cell-based. To be noted: Homo sapiens. In short, it runs like this:
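HEP G2 cells seeded at 5×10^4 cells/cm², grown 24 h in RPMI 1640/10% FCS, then 24 h in 10% lipoprotein-deficient serum. Cholesterol isolated by TLC and counted, corrected for recovery of [3H]cholesterol.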

The species entered for test [2] is Oryctolagus cuniculus. Described as §1. It counts as functional. In short, it runs like this: as §2
The source holds these as a separate data set.

The target in test [3] is T1, 3-hydroxy-3-methylglutaryl-coenzyme A reductase (Rattus norvegicus, UniProt P51639).
T1 sequence (P51639 whole entry): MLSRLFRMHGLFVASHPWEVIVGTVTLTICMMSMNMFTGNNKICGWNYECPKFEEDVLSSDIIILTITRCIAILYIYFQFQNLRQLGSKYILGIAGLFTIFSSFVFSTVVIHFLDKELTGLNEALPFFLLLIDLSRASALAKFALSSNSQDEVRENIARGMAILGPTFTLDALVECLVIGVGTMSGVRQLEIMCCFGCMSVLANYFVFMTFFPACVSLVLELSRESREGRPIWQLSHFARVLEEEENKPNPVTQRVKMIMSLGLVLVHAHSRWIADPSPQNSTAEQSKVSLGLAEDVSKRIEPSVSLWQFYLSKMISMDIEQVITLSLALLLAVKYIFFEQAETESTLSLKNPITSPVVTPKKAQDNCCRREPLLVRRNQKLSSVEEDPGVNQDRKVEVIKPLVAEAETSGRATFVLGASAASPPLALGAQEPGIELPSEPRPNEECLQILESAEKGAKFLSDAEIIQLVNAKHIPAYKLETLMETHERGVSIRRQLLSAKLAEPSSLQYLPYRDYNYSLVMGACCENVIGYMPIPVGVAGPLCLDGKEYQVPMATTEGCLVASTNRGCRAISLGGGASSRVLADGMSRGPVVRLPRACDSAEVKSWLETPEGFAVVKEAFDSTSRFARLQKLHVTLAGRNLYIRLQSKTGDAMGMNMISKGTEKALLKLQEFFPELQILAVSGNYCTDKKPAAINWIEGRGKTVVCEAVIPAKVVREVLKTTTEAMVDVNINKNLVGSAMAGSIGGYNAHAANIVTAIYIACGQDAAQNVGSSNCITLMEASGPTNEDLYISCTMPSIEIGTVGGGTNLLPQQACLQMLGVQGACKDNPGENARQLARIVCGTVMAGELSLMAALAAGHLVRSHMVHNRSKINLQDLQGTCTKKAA
The test can be described thus: Tested for inhibition of rat liver microsomal HMG-CoA reductase. A digest of the protocol: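 Microsomes came from livers of male Wistar rats (200-220 g) fed 2% cholestyramine for 10 days. Assay at pH 7.4 with 40 μg microsomal protein, NADP, glucose-6-phosphate and G6P dehydrogenase. Mevalonolactone separated on anion-exchange column and counted. Six concentrations in triplicate; IC50 read graphically, mean ± SD of three independent experiments.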
(Liver microsomes are vesicles of endoplasmic reticulum, rich in cytochrome P450 enzymes.)

pIC50: −log10 of the molar value.

Broadly, the IC25 is the point of the concentration-response curve where the effect stands at 25%. A higher IC25 goes with weaker potency. A word on the IC75: it is the concentration needed for an effect of 75%. Usually pIC50 stands for −log10 of the IC50, conventionally taken in molar units. The low end stands for a large IC50, the high end for a small IC50. `CC[C@H](C)C(=O)O[C@H]1C[C@@H](C)C=C2C=C[C@H](C)[C@H](CC[C@@H]3C[C@@H](O)CC(=O)O3)[C@H]21` [LOVASTATIN] displayed an IC25 in the test listed under Oryctolagus cuniculus [1] of 230 µM. For the same molecule, the IC75 in the test listed under Oryctolagus cuniculus [1] is greater than 250 µM. Besides, the negative-log IC50 (pIC50) is 7.54 with HepG2, less than 3.60 in the test filed under Oryctolagus cuniculus [2] and 8.15 in test [3].

Consider `CC[C@H](C)C(=O)O[C@H]1C[C@H]2[C@@H](CC[C@@H]3C[C@H](O)CC[C@@]32C)[C@@H]2CCC([C@H](C)C[C@@H]3C[C@@H](O)CC(=O)O3)[C@@]12C` (stereo partly specified), for which, in the test filed under Oryctolagus cuniculus [1], it took 37 µM to reach the 25% level (IC25). In addition, it took 148 µM to reach the 75% level in the test listed under Oryctolagus cuniculus [1] (IC75). Moreover, the pIC50 in the test on HepG2 was 4.79; in the test listed under Oryctolagus cuniculus [2] it was 4.07; in test [3], 6.19.

`C[C@H](CCC(=O)O)[C@H]1CC[C@H]2[C@@H]3[C@H](O)C[C@@H]4C[C@H](O)CC[C@]4(C)[C@H]3C[C@H](O)[C@]12C` [CHOLIC ACID]: in the test filed under Oryctolagus cuniculus [1], the 25% effect concentration (IC25) was 40 µM and the IC75 turned out to be 152 µM. In the test listed under Oryctolagus cuniculus [2], this molecule gave a pIC50 of 4.08.

In the test filed under Oryctolagus cuniculus [1], `C[C@H](CCC(=O)NCCS(=O)(=O)O)[C@H]1CC[C@H]2[C@@H]3[C@H](O)C[C@@H]4C[C@H](O)CC[C@]4(C)[C@H]3CC[C@]12C` [TAUROCHENODEOXYCHOLATE] returned an IC25 of 13 µM and an IC75 of 61 µM. This molecule had a pIC50 in the test listed under Oryctolagus cuniculus [2] of 4.55.

Molecule `CC[C@H](C)C(=O)O[C@H]1C[C@H]2[C@@H](CC[C@@H]3C[C@H](O)CC[C@@]32C)[C@@H]2CCC([C@H](C)C[C@H]3C[C@@H](O)CC(=O)O3)[C@@]12C` (stereo partly specified) showed an IC25 in the test filed under Oryctolagus cuniculus [1] of 47 µM. In the test filed under Oryctolagus cuniculus [1], this molecule registered an IC75 of 166 µM. Moreover, the pIC50 with HepG2 was 4.26; in the test filed under Oryctolagus cuniculus [2], 4.04; in test [3], 5.15.

`CC[C@H](C)C(=O)O[C@H]1C[C@H]2[C@@H](CC[C@@H]3C[C@H](O)CC[C@@]32C)[C@@H]2CCC(CC[C@@H]3C[C@@H](O)CC(=O)O3)[C@@]12C` (stereo partly specified) had an IC25 in the test listed under Oryctolagus cuniculus [1] of 87 µM. In addition, the IC75 in the test listed under Oryctolagus cuniculus [1] is greater than 250 µM. Moreover, the figures for the pIC50 (in the test with HepG2; in the test filed under Oryctolagus cuniculus [2]; in test [3]) were 5.74, 3.77 and 6.70, respectively.

In the test listed under Oryctolagus cuniculus [1], `CC[C@H](C)C(=O)O[C@H]1C[C@H]2[C@@H](CC[C@@H]3C[C@H](O)CC[C@@]32C)[C@@H]2CCC(CC[C@H]3C[C@@H](O)CC(=O)O3)[C@@]12C` (stereo partly specified) showed an IC25 of 87 µM. The same molecule returned an IC75 in the test filed under Oryctolagus cuniculus [1] greater than 250 µM. Also, the values for the negative logarithm of the IC50 (pIC50) (with HepG2; in the test filed under Oryctolagus cuniculus [2]; in test [3]) were 5.09, 3.73 and 6.00, respectively.

For the origin of these results see ChEMBL document CHEMBL1127347, “Synthesis and biological activity of bile acid-derived HMG-CoA reductase inhibitors. The role of 21-methyl in recognition of HMG-CoA reductase and the ileal bile acid transport system” (J Med Chem, 1994).
